This is an account of results in ChEMBL document CHEMBL4038302, “Fibroblast Activation Protein α Activated Tripeptide Bufadienolide Antitumor Prodrug with Reduced Cardiotoxicity” (J Med Chem, 2017).

For data set [1], the system named is [H][C@]12CC[C@@]3([H])[C@@]4(O)CC[C@H](c5ccc(=O)oc5)[C@@]4(C)C(=O)[C@@H](O)[C@]3([H])[C@@]1(C)CC[C@H](OC(=O)Cc1ccc(NC(=O)[C@@H]3CCCN3C(=O)CNC(=O)OCc3ccccc3)cc1)C2. The experiment in a line: Prodrug activation assessed as recombinant human FAP-alpha mediated 5-((3S,5R,8R,9S,10S,11S,13R,14S,17R)-3-(2-(4-aminophenyl)acetyl)-11,14-dihydroxy-10,13-dimethyl-12-oxohexadecahydro-1H-cyclopenta[a]phenanthren-17-yl)-2H-pyran-2-one formation by measuring concentration of test compound gives half-maximal activity after 90 mins by UPLC-MS/MS analysis. The essentials:
(§1)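 Prodrug at 0.625–40 μmol/L incubated with rhFAPα at 0.45 μg/mL and internal standard in 0.2 mL PBS, pH 7.4, at 37 °C for 90 min. Quenched with MeCN and spun at 18 000g for 15 min; product measured by UPLC-MS/MS. S50 and Vmax fitted with an allosteric sigmoidal model; CLint = Vmax/S50. Three independent experiments.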

Data set [2] relates to [H][C@]12CC[C@@]3([H])[C@@]4(O)CC[C@H](c5ccc(=O)oc5)[C@@]4(C)C(=O)[C@@H](O)[C@]3([H])[C@@]1(C)CC[C@H](OC(=O)[C@H](C)NC(=O)[C@@H]1CCCN1C(=O)CNC(=O)OCc1ccccc1)C2. Kind of data set: Prodrug activation assessed as recombinant human FAP-alpha mediated (S)-((3S,5R,8R,9S,10S,11S,13R,14S,17R)-11,14-dihydroxy-10,13-dimethyl-12-oxo-17-(2-oxo-2H-pyran-5-yl)hexadecahydro-1H-cyclopenta[a]phenanthren-3-yl) 2-aminopropanoate formation by measuring concentration of test compound gives half-maximal activity after 90 mins by UPLC-MS/MS analysis. In outline: as §1

Data set [3] has as its system [H][C@]12CC[C@@]3([H])[C@@]4(O)CC[C@H](c5ccc(=O)oc5)[C@@]4(C)C(=O)[C@@H](O)[C@]3([H])[C@@]1(C)CC[C@H](OC(=O)[C@@H](NC(=O)[C@@H]1CCCN1C(=O)CNC(=O)OCc1ccccc1)C(C)C)C2. Kind of data set: Prodrug activation assessed as recombinant human FAP-alpha mediated (S)-((3S,5R,8R,9S,10S,11S,13R,14S,17R)-11,14-dihydroxy-10,13-dimethyl-12-oxo-17-(2-oxo-2H-pyran-5-yl)hexadecahydro-1H-cyclopenta[a]phenanthren-3-yl) 2-amino-3-methylbutanoate formation by measuring concentration of test compound gives half-maximal activity after 90 mins by UPLC-MS/MS analysis. The essentials: as §1

The subject of data set [4] is [H][C@]12CC[C@@]3([H])[C@@]4(O)CC[C@H](c5ccc(=O)oc5)[C@@]4(C)C(=O)[C@@H](O)[C@]3([H])[C@@]1(C)CC[C@H](OC(=O)[C@H](Cc1c[nH]c3ccccc13)NC(=O)[C@@H]1CCCN1C(=O)CNC(=O)OCc1ccccc1)C2. Kind of data set: Prodrug activation assessed as recombinant human FAP-alpha mediated (S)-((3S,5R,8R,9S,10S,11S,13R,14S,17R)-11,14-dihydroxy-10,13-dimethyl-12-oxo-17-(2-oxo-2H-pyran-5-yl)hexadecahydro-1H-cyclopenta[a]phenanthren-3-yl) 2-amino-3-(1H-indol-3-yl)propanoate formation by measuring concentration of test compound gives half-maximal activity after 90 mins by UPLC-MS/MS analysis. In outline: as §1

A further data set addresses T1, Prolyl endopeptidase FAP (Homo sapiens, UniProt Q12884).
T1 sequence (Q12884 whole entry): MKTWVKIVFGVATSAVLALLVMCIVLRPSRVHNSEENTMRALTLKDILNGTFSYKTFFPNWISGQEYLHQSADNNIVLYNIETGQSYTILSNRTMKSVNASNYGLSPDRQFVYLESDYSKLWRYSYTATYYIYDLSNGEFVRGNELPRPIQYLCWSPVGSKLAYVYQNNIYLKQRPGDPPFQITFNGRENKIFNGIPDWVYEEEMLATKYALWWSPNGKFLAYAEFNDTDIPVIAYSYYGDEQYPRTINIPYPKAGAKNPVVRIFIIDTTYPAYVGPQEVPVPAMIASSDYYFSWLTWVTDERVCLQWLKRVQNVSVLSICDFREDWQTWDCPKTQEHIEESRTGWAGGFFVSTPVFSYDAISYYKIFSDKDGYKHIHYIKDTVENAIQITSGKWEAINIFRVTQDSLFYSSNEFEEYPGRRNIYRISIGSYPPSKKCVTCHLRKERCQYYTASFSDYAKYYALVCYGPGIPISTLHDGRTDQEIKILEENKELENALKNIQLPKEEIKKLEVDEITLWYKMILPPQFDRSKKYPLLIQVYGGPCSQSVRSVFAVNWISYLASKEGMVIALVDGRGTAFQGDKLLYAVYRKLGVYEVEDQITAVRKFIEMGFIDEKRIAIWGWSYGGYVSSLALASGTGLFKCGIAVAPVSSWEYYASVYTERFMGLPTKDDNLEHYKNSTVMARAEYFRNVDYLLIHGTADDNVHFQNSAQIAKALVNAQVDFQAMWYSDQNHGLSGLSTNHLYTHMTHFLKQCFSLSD
Kind of data set: Prodrug activation assessed as recombinant human FAP-alpha mediated (3S,5R,8R,9S,10S,11S,13R,14S,17R)-11,14-dihydroxy-10,13-dimethyl-12-oxo-17-(2-oxo-2H-pyran-5-yl)hexadecahydro-1H-cyclopenta[a]phenanthren-3-yl 4-aminobenzoate formation at 40 umol/L after 6 hrs by UPLC-MS/MS analysis. The note with it: 40 µM. The essentials: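 Prodrug at 40 μmol/L incubated with rhFAPα at 0.45 μg/mL in 0.2 mL buffer at 37 °C for 6 h, with bufalin at 2 μmol/L as internal standard. Stopped with acetonitrile and spun at 18 000g for 15 min. Released active form measured by UPLC-MS/MS via peak-area ratio against a standard curve of 0.625–40 μmol/L.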

The next data set relates to MDA-MB-435. The experiment in a line: Antiproliferative activity against wild type human MDA-MB-435 cells expressing FAP-alpha incubated for 48 hrs by MTT assay. The format is functional, cell-based. The note with it: MDA-MB-435, 48 h. In outline: (§2)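 Cells grown in DMEM with 10% FBS and 1% penicillin-streptomycin at 37 °C, 5% CO2; 10% heat-inactivated FBS used during cytotoxicity testing to exclude serum FAP activity. Viability read by MTT; IC50 as mean ± SEM of at least three independent experiments. Transfected lines were made from MDA-MB-231 with human FAPα plasmid or empty pCMV6-Entry vector and checked by Western blot at 48 h.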

Data set [5] in a line: Acute toxicity in iv dosed Kunming mouse measured less than 4 hrs post dose. The format is organism-based. The note with it: in vivo. In outline:
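Kunming mice (22.0−28.0 g), half male and half female, 10 groups of n = 10. Single iv dose on day 1 across five levels per compound (prodrug 29.98–50.00 μmol/kg; arenobufagin 4.50–8.00 μmol/kg). Watched continuously for 8 h for abnormal behaviour and deaths, then intermittently for 2 weeks, and sacrificed day 14. LD50 by Bliss method.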

Data set [6] concerns Mus musculus. The experiment in a line: Cardiotoxicity in BALB/C nude mouse xenografted with human MDA-MB-231 cells assessed as increase in LDH level at 4 umol/kg, iv administered starting on day 5 measured after day 22. The format is toxicity, organism-based. Conditions: in vivo. In outline: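 Xenograft-bearing mice dosed iv daily in 5% HS15. Blood taken by cardiac puncture before sacrifice and spun at 3000 rpm for 20 min at 4 °C to give serum. D-LDH activity measured by colorimetric kit. n = 6, one-way ANOVA with Tukey's test against HS15 control.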

Data set [7] has as its system MDA-MB-231. Kind of data set: Antitumor activity against human MDA-MB-231 cells xenografted in BALB/C nude mouse assessed as tumor regression at 4 umol/kg, iv administered starting on day 5 measured after day 22 by Ki67 staining-based assay. The data set is classed as functional, organism-based.
The subject of data set [8] is Mus musculus. The experiment in a line: Cardiotoxicity in BALB/C nude mouse xenografted with human MDA-MB-231 cells assessed as increase in interventricular septal diastole dimension at 4 umol/kg, iv administered starting on day 5 measured after day 22 by echocardiography. The format is toxicity, organism-based. Conditions: in vivo. The essentials: (§3)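 MDA-MB-231 xenograft mice dosed iv daily in 5% HS15 from day 5, 22 days of treatment. Transthoracic echocardiography with a 21 MHz transducer under 1.5% isoflurane, supine position. M-mode images from parasternal short-axis view at papillary muscle level, used to derive LVIDd, LVIDs, IVSd and IVSs. n = 6, mean ± SEM, one-way ANOVA with Tukey's test.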

The test system of data set [9] is Mus musculus. The experiment in a line: Cardiotoxicity in BALB/C nude mouse xenografted with human MDA-MB-231 cells assessed as increase in interventricular septal systole dimension at 4 umol/kg, iv administered starting on day 5 measured after day 22 by echocardiography. The format is toxicity, organism-based. The note with it: in vivo. In outline: as §3
A general note: A xenograft is tissue or cells of one species grown in another, often human tumour cells in immunodeficient mice.

The test system of data set [10] is Mus musculus. The experiment in a line: Acute toxicity in Kunming mouse assessed as mortality at 4 umol/kg, iv after 8 hrs post dose. The format is organism-based. Conditions: in vivo.
The subject of data set [11] is MDA-MB-231. The experiment in a line: Antiproliferative activity against human MDA-MB-231 cells assessed as decrease in cell viability at 62.5 to 500 nmol/L after 72 hrs by MTT assay. The format is functional, cell-based. (In general: Tetrazolium dyes change colour on reduction, which living cells bring about.)
For data set [12], the system named is Mus musculus. The experiment in a line: Cardiotoxicity in BALB/C nude mouse xenografted with human MDA-MB-231 cells assessed as decrease in left ventricular internal diastole dimension at 4 umol/kg, iv administered starting on day 5 measured after day 22 by echocardiography. The format is toxicity, organism-based. The note with it: in vivo. In outline:
as §3

For a further data set, the system named is MCF7. The experiment in a line: Antiproliferative activity against FAP-alpha deficient human MCF7 cells incubated for 48 hrs by MTT assay. The format is functional, cell-based. The note with it: MCF7, 48 h. In outline:
as §2

The test system of data set [13] is Mus musculus. Kind of data set: Cardiotoxicity in BALB/C nude mouse xenografted with human MDA-MB-231 cells assessed as cytoplasmic vacuolization at 4 umol/kg, iv administered starting on day 5 measured after day 22 by hematoxylin-eosin staining-based assay. Conditions: in vivo. The data set is classed as toxicity, organism-based. In outline: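 Xenograft mice (MDA-MB-231, female BALB/C nude) dosed iv daily in 5% HS15 from day 5. Heart fixed 24 h, paraffin-embedded, cut into 5 μm sections and stained with H&E. Vacuolization scored by a pathologist blind to treatment.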

In data set [14] the test system is Mus musculus. The experiment in a line: Cardiotoxicity in BALB/C nude mouse xenografted with human MDA-MB-231 cells assessed as decrease in left ventricular internal systole dimension at 4 umol/kg, iv administered starting on day 5 measured after day 22 by echocardiography. The format is toxicity, organism-based. The note with it: in vivo. The essentials: as §3

Data set [15] relates to MDA-MB-231. The experiment in a line: Antiproliferative activity against FAP-alpha deficient human MDA-MB-231 cells incubated for 48 hrs by MTT assay. The data set is classed as functional, cell-based. Conditions: MDA-MB-231, 48 h. The essentials:
as §2

Data set [16] is described as follows: Cytotoxicity in BMSC (unknown origin) assessed as cell viability at 1000 nmol/L after 72 hrs by MTT assay. Conditions: unidentified, 1 µM. The format is cell-based.
In data set [17] the test system is MDA-MB-231. The experiment in a line: Antitumor activity against human MDA-MB-231 cells xenografted in BALB/C nude mouse at 4 umol/kg, iv administered starting on day 5 measured after day 22 by Ki67 staining-based assay relative to control. The format is functional. In outline:
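Female BALB/C nude mice, MDA-MB-231 cells (1 × 10^7) injected subcutaneously in Matrigel–PBS 1:1. Daily iv dosing in 5% HS15 vehicle from day 5. Tumours fixed and paraffin-embedded, 5 μm sections, anti-Ki67 IHC, read blind by a pathologist. Proliferative index by image analysis, n = 6. Compared with 5% HS15 control by one-way ANOVA and Tukey's test.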

Activity calls are given as the source filed them. The rule behind the calls is not given here.

By Vmax is commonly meant the top rate of the reaction or transport when substrate is in excess. Turning to Prolyl endopeptidase FAP (Homo sapiens), the K0.5 came out at 3.68 µM in data set [1], 21.3 µM in data set [2], 34.5 µM in data set [3] and 10.4 µM in data set [4]. Further, the Vmax in [1] came out at 0.026 µmol/min/mg; in data set [2] it was 0.494 µmol/min/mg; in data set [3], 0.044 µmol/min/mg; in data set [4], 0.682 µmol/min/mg.
Consider `C[C@]12CC[C@H](OC(=O)c3ccc(NC(=O)[C@@H]4CCCN4C(=O)CNC(=O)OCc4ccccc4)cc3)C[C@H]1CC[C@@H]1[C@@H]2[C@H](O)C(=O)[C@]2(C)[C@@H](c3ccc(=O)oc3)CC[C@]12O`, for which, on Prolyl endopeptidase FAP, the Drug metabolism result is reported as “Metabolite_Notdetected”.
One may read the IC50 as the concentration needed to halve the response being measured. The term LD50 denotes the dose expected to kill half of the subjects tested. A lower LD50 goes with a more toxic substance. As to `C[C@]12CC[C@H](O)C[C@H]1CC[C@@H]1[C@@H]2[C@H](O)C(=O)[C@]2(C)[C@@H](c3ccc(=O)oc3)CC[C@]12O`, the IC50 in the data set on MDA-MB-435 came out at 22.4 nM; with MCF7, 8.88 nM; in the data set on MDA-MB-231 [15], 15.7 nM. This compound also yielded an LD50 at 4 h in data set [5] of 6.82 µmol/kg. In addition, the Activity result in the data set with Mus musculus [6] is “Toxic”; with Mus musculus [8], “Toxic”; with Mus musculus [9], “Toxic”; in the data set with Mus musculus [10] it was “Non-Toxic”; with Mus musculus [12], “Toxic”; with Mus musculus [13], “Toxic”. Further, the Activity entry is on record as “Toxic” in the data set with Mus musculus [14], “Non-Toxic” in data set [16] and 45 - 50% with MDA-MB-231 [17]. The outcome in the data set on MDA-MB-231 [7] and in the data set with MDA-MB-231 [11] was Active.
